From ChEMBL document CHEMBL1126240, “Structure-activity relationship studies of central nervous system agents. 5. Effect of the hydrocarbon chain on the affinity of 4-substituted 1-(3-chlorophenyl)piperazines for 5-HT1A receptor site” (J Med Chem, 1992)

Tests used:
[1] = molecular target: T1, 5-hydroxytryptamine receptor 1A (Rattus norvegicus) (UniProt P19327); experiment: Ability to displace the protonated form of [3H]8-hydroxy-2-(di-n-propylamino)tetralin binding from labeled 5-hydroxytryptamine 1A receptor site in rat brain hippocampus; assay type: tissue-based
T1 sequence (whole entry): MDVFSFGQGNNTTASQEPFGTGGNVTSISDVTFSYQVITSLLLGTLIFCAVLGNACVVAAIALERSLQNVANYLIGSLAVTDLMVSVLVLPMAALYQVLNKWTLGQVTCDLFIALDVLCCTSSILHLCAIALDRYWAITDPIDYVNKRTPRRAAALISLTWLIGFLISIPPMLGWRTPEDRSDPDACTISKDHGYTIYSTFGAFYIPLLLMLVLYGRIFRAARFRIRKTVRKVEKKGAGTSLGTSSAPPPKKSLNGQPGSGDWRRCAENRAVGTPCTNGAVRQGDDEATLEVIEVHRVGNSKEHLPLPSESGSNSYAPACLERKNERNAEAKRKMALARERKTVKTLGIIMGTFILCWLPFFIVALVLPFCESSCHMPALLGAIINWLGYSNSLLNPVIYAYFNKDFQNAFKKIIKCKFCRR
How it was run: (§1)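 Radioligand displacement in rat hippocampal tissue using [³H]-8-OH-DPAT as ligand, following a previously published protocol; affinity given as Ki for the protonated (AH+) species.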

[2] = Compound was evaluated for the Ionization constants at 37 degree Centigrade pKa2; assay type: physicochemical; conditions: read-out: pKa2
How it was run: (§2)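 Potentiometric titration at 37 °C; pKa values fitted to the titration data by nonlinear regression.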

[3] = molecular target: T2, 5-hydroxytryptamine receptor 1A (Rattus norvegicus, UniProt P19327); experiment: In vitro ability to displace [3H]8-hydroxy-2-(di-n-propylamino) tetralin binding from 5-hydroxytryptamine 1A receptor site in rat brain hippocampus; assay type: tissue-based
T2 sequence (P19327 whole entry): T1 sequence (whole entry)

[4] = % ionization at the pH 7.4 at 37 degree Centigrade; assay type: ADME
How it was run: (§3)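 Fraction ionized calculated from eq 1 using pKa2 measured by potentiometric titration at 37 °C, for pH 7.4 and 37 °C.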

[5] = Compound was evaluated for the percentage ionization at the pH 7.4 at 37 degree Centigrade; assay type: ADME; how it was run: as §3
[6] = molecular target: T1, 5-hydroxytryptamine receptor 1A (Rattus norvegicus); experiment: Compound was evaluated for its ability to displace the protonated form of [3H]8-hydroxy-2-(di-n-propylamino)tetralin binding from labeled 5-HT 1A receptor site.; how it was run: as §1
[7] = Compound was evaluated for the Ionization constants at 37 degree Celsius pKa1; assay type: physicochemical; conditions: read-out: pKa1; how it was run: as §2
[8] = molecular target: T1, 5-hydroxytryptamine receptor 1A (Rattus norvegicus); conditions: Hippocampus

SMILES | KiAH [1] [nM] | pKa [2] | Ki [3] [nM] | Ionization [4] [%] | Ionization [5] [%] | KiAH [6] [nM] | pKa [7] | KiAH [8] [nM]
Clc1cccc(N2CCN(Cc3ccccc3)CC2)c1 | 0.166 | 4.39 | 166 | 0.1 |  |  |  | 
CCCN(CCC)C1CCc2cccc(O)c2C1 (stereo unspecified) [8-OH-DPAT] |  | 8.02 |  |  | 80.6 | 1.16 |  | 
Clc1cccc(N2CC[N+]3(CCCC3)CC2)c1 |  |  | 7220 |  |  |  |  | 
Clc1cccc(N2CCOCC2)c1 |  |  | > 100000 |  |  |  | 2.33 | 
CCCCN1CCN(c2cccc(Cl)c2)CC1 | 3.06 | 6.7 | 18.4 | 16.6 |  |  | 2.43 | 
OCCN1CCN(c2cccc(Cl)c2)CC1 | 50.3 | 6.92 | 202 | 24.9 |  |  |  | 
C=CCN1CCN(c2cccc(Cl)c2)CC1 | 81.2 | 7.08 | 251 | 32.4 |  |  | 2.94 | 
CCC(C)N1CCN(c2cccc(Cl)c2)CC1 (stereo unspecified) | 27.4 | 6.84 | 127 | 21.6 |  |  | 2.32 | 
CC1(C)CC(=O)N(CCCCN2CCN(c3ncccn3)CC2)C(=O)C1 [GEPIRONE] | 20.2 | 7.64 |  | 63.5 |  |  |  | 
CCC(=O)N1CCN(c2cccc(Cl)c2)CC1 |  |  | 30800 |  |  |  |  | 
CCCC(=O)N1CCN(c2cccc(Cl)c2)CC1 |  |  | 49000 |  |  |  |  | 
O=C(Cc1ccccc1)N1CCN(c2cccc(Cl)c2)CC1 |  |  | 14800 |  |  |  |  | 
CC(C)N1CCN(c2cccc(Cl)c2)CC1 | 102 | 7.65 | 159 | 64 |  |  | 2.37 | 
Clc1cccc(N2CCNCC2)c1 [CHLOROPHENYLPIPERAZINE] | 131 | 8.42 | 143 | 91.3 |  |  |  | 
O=C(c1ccccc1)N1CCN(c2cccc(Cl)c2)CC1 |  |  | > 100000 |  |  |  |  | 
CCCN1CCN(c2cccc(Cl)c2)CC1 | 38.9 | 7.07 | 122 | 31.9 |  |  | 2.39 | 
CC(=O)N1CCN(c2cccc(Cl)c2)CC1 |  |  | > 100000 |  |  |  |  | 
O=C1c2ccccc2S(=O)(=O)N1CCCCN1CCN(c2ncccn2)CC1 [IPSAPIRONE] |  | 5.25 | 3.4 | 0.7 |  |  |  | 0.024
CCCCCN1CCN(c2cccc(Cl)c2)CC1 | 0.282 | 6.13 | 5.54 | 5.1 |  |  | 2.46 | 
CC(C)C(=O)N1CCN(c2cccc(Cl)c2)CC1 |  |  | > 100000 |  |  |  |  | 
CCCCCCN1CCN(c2cccc(Cl)c2)CC1 | 0.032 | 5.49 | 2.67 | 1.2 |  |  | 2.57 | 
CCN1CCN(c2cccc(Cl)c2)CC1 | 166 | 7.89 | 220 | 75.5 |  |  | 2.48 | 
CN1CCN(c2cccc(Cl)c2)CC1 | 134 | 8.27 | 152 | 88.1 |  |  | 2.82 | 
